Measurements pooled from the literature.
Each line is one published result; the experiments were not run side by side.
Cell line: CCRF-CEM
Effect on: cell growth or viability

The IC50 of `COC(=O)c1cc(CCc2cc(OC)ccc2OC)sc1N` is reported as 1.4 µM (48 h).
`COc1ccc(C(=O)c2cc3c(-c4ccccc4)c(O)ccc3o2)cc1` gave an IC50 of 0.88 µM (72 h).
With `COC(=O)c1cc(CCc2ccccc2OC)sc1N` the IC50 was 1.2 µM (48 h).
The IC50 of `O=C1C(=Cc2ccccc2)CN(C(=O)CC(=O)N2CC(=Cc3ccccc3)C(=O)C(=Cc3ccccc3)C2)CC1=Cc1ccccc1` is reported as 0.2 µM (72 h).
`Cc1ccc(C=C2SC(=O)N(CC(=O)Nc3ccc(F)cc3F)C2=O)cc1C` gave an IC50 of 31.9 µM (MTT; 48 h).
For `COc1ccc(CCc2cc(C#N)c(N)s2)cc1`, the IC50 was 7.2 µM (48 h).
The IC50 of `O=C1C(=Cc2ccccc2)CN(C(=O)C(=O)N2CC(=Cc3ccccc3)C(=O)C(=Cc3ccccc3)C2)CC1=Cc1ccccc1` is reported as 0.75 µM (72 h).
With `CC(=O)O[C@H]1C(=O)[C@@]2(C)[C@H]([C@H](OC(=O)c3ccccc3)[C@]3(O)C[C@H](OC(=O)[C@H](O)[C@@H](NC(=O)c4ccccc4)c4ccccc4)C(C)=C1C3(C)C)[C@]1(OC(C)=O)CO[C@@H]1C[C@@H]2O` the IC50 was 0.31 µM (MTT; 48 h).
With `COc1ccccc1C(=O)c1cc2c(-c3ccccc3)c(O)ccc2o1` the IC50 was 19 µM (72 h).
For `CCC[C@H](Nc1nc(-c2ccc(NC(=O)NCC)c(OC)c2)ncc1C)c1cccnc1`, the IC50 was 0.0036 µM (fluorescence; 72 h).
The IC50 of `O=C(CN1C(=O)SC(=Cc2ccc(F)cc2)C1=O)Nc1ccc(Cl)cc1C(F)(F)F` is reported as 38 µM (MTT; 48 h).
For `COc1cc(OC)cc(C(=O)c2cc3c(-c4ccccc4)c(OC)ccc3o2)c1`, the IC50 was > 50 µM (72 h).
`CCOC(=O)c1cc(CCc2cc(OC)ccc2OC)sc1N` gave an IC50 of 0.4 µM (48 h).
For `O=C1NC(=NCc2cccs2)S/C1=C\c1ccc2ncccc2c1`, the IC50 was 2.5 µM.
`O=C(CN1C(=O)SC(=Cc2ccccc2)C1=O)Nc1ccc(Cl)cc1C(F)(F)F` has an IC50 of 47.5 µM (MTT; 48 h).
The IC50 of `CCOC(=O)c1c(N)sc(CCc2cc(OC)ccc2OC)c1C(=O)OCC` is reported as 20 µM (48 h).
The IC50 of `COc1ccc(/C=C\c2cc(OC)c(OC)c(OC)c2)cc1O` is reported as 0.0018 µM (72 h).
`COC(=O)c1cc(-c2cc(OC)ccc2OC)sc1N` gave an IC50 of 30 µM (48 h).
For `O=C(CN1C(=O)SC(=Cc2ccccc2)C1=O)Nc1nc2c(Cl)cccc2s1`, the IC50 was 35.1 µM (MTT; 48 h).
With `COc1cccc(C(=O)c2cc3c(-c4ccccc4)c(O)ccc3o2)c1` the IC50 was 35 µM (72 h).
For `O=C1C(=Cc2ccccc2)CN(C(=O)C=CC(=O)N2CC(=Cc3ccccc3)C(=O)C(=Cc3ccccc3)C2)CC1=Cc1ccccc1`, the IC50 was 7.75 µM (72 h).
`COC(=O)c1c(N)sc(CCc2cc(OC)ccc2OC)c1C` gave an IC50 of 30 µM (48 h).
The IC50 of `COc1cccc2c1C(=O)c1c(O)c3c(c(O)c1C2=O)C[C@@](O)(C(=O)CO)C[C@@H]3O[C@H]1C[C@H](N)[C@H](O)[C@H](C)O1` is reported as 0.01 µM (resazurin; 72 h).
